Source: PMC3832945 (Molecular pharmaceutics, 2013)
Peptide text beside a SMILES is read from it.

Columns and labels:
[1] = test system: Myeloperoxidase activity (a measure of neutrophil migration); assay: Myeloperoxidase; type: in vivo, mouse; settings: for effect on MPO activity: 10 μM
Summary of the method: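 Jejunum or colon of wild-type and PepT1 knockout mice perfused in situ with Krebs–Ringer buffer (jejunum 0.067, colon 0.1 mL/min) for 30 min. Then 10 μM test compound, ± 50 mM GlyGly, for 4 h. MPO by o-dianisidine/H2O2 oxidation at pH 6.0, A460 over 2 min, reported as IU/g wet tissue. n = 5, mean ± SE, ANOVA/Tukey.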

PepT1 [2] = molecular target: T1, PepT1 (Mus musculus, UniProt Q9JIP7); assay: In situ single-pass jejunal perfusion of [3H]fMet-Leu-Phe; type: in vivo
T1 sequence (Q9JIP7 1-709): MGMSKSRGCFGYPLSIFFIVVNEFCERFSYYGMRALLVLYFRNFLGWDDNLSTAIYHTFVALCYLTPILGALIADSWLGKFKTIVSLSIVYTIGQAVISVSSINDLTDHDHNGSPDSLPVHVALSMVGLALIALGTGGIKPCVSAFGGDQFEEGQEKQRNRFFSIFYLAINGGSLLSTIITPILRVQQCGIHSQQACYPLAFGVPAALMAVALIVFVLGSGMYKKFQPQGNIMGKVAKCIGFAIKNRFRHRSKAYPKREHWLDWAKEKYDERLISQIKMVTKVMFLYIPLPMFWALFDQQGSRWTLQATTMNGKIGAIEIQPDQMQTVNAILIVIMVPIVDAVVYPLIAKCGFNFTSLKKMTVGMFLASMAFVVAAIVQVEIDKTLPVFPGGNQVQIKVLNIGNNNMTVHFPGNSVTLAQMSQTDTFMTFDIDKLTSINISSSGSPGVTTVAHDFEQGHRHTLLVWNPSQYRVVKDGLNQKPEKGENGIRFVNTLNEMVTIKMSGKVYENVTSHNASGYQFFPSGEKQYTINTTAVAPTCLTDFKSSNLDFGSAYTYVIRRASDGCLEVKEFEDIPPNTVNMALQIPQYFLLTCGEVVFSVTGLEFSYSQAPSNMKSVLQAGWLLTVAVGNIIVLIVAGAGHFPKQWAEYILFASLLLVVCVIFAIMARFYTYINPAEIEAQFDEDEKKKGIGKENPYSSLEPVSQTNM

[3] = Metabolism in intestinal segments; type: in vitro ADME, mouse; settings: wild-type mice, 0.8 mM, 5 min, 37 °C
Summary of the method: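 Wild-type intestinal pieces, 1 cm, opened longitudinally to expose the lumen. Incubated in PBS pH 7.4 with 0.8 mM test compound, 5 min, 37 °C, then iced and stopped with 10% TFA. Spun 12 000g, 5 min. Supernatant on reversed-phase C18 HPLC, UV 210 nm, 15–30% acetonitrile (0.1% TFA) gradient over 30 min. Parent and fragments identified with standards.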

[4] = Hydrolysis kinetics in jejunal homogenates; type: in vitro ADME, mouse; settings: 0.4–100 μM, 1 min, 37 °C
Summary of the method: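 Jejunal mucosa scraped from wild-type or PepT1 knockout mice and homogenised in ice-cold PBS for 2 min. Spun at 12 000g for 15 min; supernatant protein at 0.5 mg/mL. Incubated with [3H-Phe]-labelled test compound at 0.4–100 μM, 1 min, 37 °C. Stopped with 10% TFA, HPLC with radiochemical detection. Rate from parent loss; Vmax and Km fitted; n = 4, mean ± SE.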

[5] = Exposure in portal vein during jejunal perfusion; type: in vivo, mouse; settings: 90 min jejunal perfusion of 0.1 μM [3H-Phe]fMet-Leu-Phe, wild-type mice
Summary of the method: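 Wild-type jejunal single-pass perfusion with 2 μCi/ml (0.1 μM) [3H-Phe]-labelled tripeptide; portal venous blood drawn at 80–90 min. Intact tripeptide and [3H-Phe] measured by HPLC with radiochemical detection: isocratic 30% acetonitrile plus 0.1% TFA, 1.0 mL/min, ambient. Peaks assigned with radiolabelled standards.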

PepT1 [6] = assay: Regional intestinal permeability; type: in vivo, mouse; settings: colon, 0.1 μM
Summary of the method: (§1)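 Each region perfused separately in situ in fasted, pentobarbital-anaesthetised (40–60 mg/kg ip) wild-type and PepT1 knockout mice at 31 °C. Perfusate: 135 mM NaCl, 5 mM KCl, 10 mM MES pH 6.5, [14C]inulin, 2 μCi/ml (0.1 μM) labelled compound, 100 mM Phe, 0.1 mL/min. Outflow sampled every 10 min for 90 min and counted. Inulin-corrected steady-state Peff from parallel-tube model; n = 6.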

PepT1 [7] = molecular target: T1, PepT1; assay: Regional intestinal permeability; type: in vivo
Summary of the method: as §1

[8] = 50 mM inhibitor, jejunal perfusion, PepT1 knockout mice
[9] = 50 mM inhibitor, jejunal perfusion, wild-type mice

Structure (SMILES): NCC(=O)NCC(=O)O [GlyGly, glycylglycine] (H-Gly-Gly-OH)
- effect of coperfused dipeptide on fMet-Leu-Phe-induced MPO activity ([1]; jejunum, wild-type mice, 10 μM fMet-Leu-Phe + 50 mM GlyGly, 4 h): returned to control values

Structure (SMILES): NCC(=O)N1CCC[C@H]1C(=O)O [GlyPro, glycylproline] (H-Gly-Pro-OH)
- Ki (PepT1 [2]): 100 mM
- reduction of fMet-Leu-Phe uptake by inhibitor (PepT1 [2]; 50 mM inhibitor, 0.1 μM [3H]fMet-Leu-Phe, jejunal perfusion, wild-type mice): 33%
- effect of inhibitor on permeability of fMet-Leu-Phe (PepT1 [2]; [8]): but not in PepT1 knockout animals
- effect of inhibitor on permeability of fMet-Leu-Phe (PepT1 [2]; [9]): significantly reduced

Structure (SMILES): N[C@@H](Cc1c[nH]cn1)C(=O)O [L-histidine]
- effect of inhibitor on permeability of fMet-Leu-Phe (PepT1 [2]; [8]): no effect
- effect of inhibitor on permeability of fMet-Leu-Phe (PepT1 [2]; [9]): no effect

Structure (SMILES): CSCC[C@H](NC=O)C(=O)N[C@@H](CC(C)C)C(=O)N[C@@H](Cc1ccccc1)C(=O)O [fMet-Leu-Phe, N-formyl-methionyl-leucyl-phenylalanine]
- hydrolysis in intestinal segments ([3]; duodenum and jejunum): substantial hydrolysis
- hydrolysis in intestinal segments ([3]; ileum and colon): only minor hydrolysis
- effect on MPO activity ([1]; colon, wild-type and PepT1 null mice, 4 h): without change
- effect on MPO activity ([1]; jejunum, PepT1 knockout mice, 4 h): no effect
- increase in MPO activity ([1]; jejunum, wild-type mice, 4 h perfusion of 10 μM fMet-Leu-Phe): about 2 fold
- Vmax of hydrolysis ([4]; PepT1 knockout mice): 3.3 ± 0.1 nmol/mg/min
- Vmax of hydrolysis ([4]; wild-type mice): 3.2 ± 0.2 nmol/mg/min
- intact tripeptide in portal vein [5]: no intact tripeptide was found
- effective permeability in PepT1 knockout versus wild-type mice (PepT1 [6]): did not differ between the two genotypes
- residual permeability in PepT1 knockout relative to wild-type mice (PepT1 [7]; duodenal, jejunal and ileal segments, on average): ~10%
- effective permeability in PepT1 knockout versus wild-type mice (PepT1 [7]; duodenum, jejunum and ileum, 0.1 μM): considerably lower
